Reference: PubChem BioAssay AID652236 (Johns Hopkins Ion Channel Center, 2013)
Fewer than 10 of roughly 2,300 compounds were called active.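 How the source made its calls: active means duplicate-mean ratio percent above the mean of iodide-only control wells, which defines zero, plus 5 of their SD; inactive means the rest.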 Only a sample is shown.

target: Chloride channel protein 1 (Rattus norvegicus) (UniProt P35524); test: blockers of rat ClC-1 channel – cell-based, voltage-dependent ClC-1, selectivity assay for TMEM16A inhibitor project (AID 652236); conditions: CHO ClC-1-YFP, iodide influx fluorescence quench; at 10 µM; iodide control reads 0, buffer control 100;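 further: higher percent means stronger block of ClC-1 iodide influx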
Sequence (P35524 whole entry, looked up): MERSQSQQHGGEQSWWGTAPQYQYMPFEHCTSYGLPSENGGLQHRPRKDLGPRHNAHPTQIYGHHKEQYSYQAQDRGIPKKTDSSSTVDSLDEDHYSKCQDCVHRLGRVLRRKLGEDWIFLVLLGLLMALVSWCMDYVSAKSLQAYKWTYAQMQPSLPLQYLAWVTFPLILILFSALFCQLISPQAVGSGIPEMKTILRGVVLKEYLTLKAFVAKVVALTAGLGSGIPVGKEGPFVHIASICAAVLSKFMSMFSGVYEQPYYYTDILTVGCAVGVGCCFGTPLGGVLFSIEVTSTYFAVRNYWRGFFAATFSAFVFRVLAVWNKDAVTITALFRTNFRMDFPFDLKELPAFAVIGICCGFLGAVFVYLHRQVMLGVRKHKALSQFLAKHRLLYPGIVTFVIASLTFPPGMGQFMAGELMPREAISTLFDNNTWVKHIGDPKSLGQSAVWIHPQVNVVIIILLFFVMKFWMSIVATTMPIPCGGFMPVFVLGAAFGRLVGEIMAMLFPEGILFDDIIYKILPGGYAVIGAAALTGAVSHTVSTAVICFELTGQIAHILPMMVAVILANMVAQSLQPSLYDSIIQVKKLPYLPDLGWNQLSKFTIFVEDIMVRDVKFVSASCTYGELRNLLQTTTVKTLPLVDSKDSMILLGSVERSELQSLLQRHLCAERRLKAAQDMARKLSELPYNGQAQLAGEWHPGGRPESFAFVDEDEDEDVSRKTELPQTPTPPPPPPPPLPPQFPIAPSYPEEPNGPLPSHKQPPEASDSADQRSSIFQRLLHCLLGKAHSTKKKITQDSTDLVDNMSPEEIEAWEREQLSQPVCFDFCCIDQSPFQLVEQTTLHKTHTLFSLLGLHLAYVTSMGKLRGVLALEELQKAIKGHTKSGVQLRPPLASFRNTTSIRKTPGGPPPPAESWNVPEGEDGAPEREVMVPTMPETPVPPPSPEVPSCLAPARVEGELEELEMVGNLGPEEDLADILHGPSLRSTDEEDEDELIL
Method in brief: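 System: ClC-1 CHO cells with mutant YFP H148Q/I152L | Buffer or medium: Sodium gluconate HBSS-HEPES, pH 7.4 | Reagent: Iodide addition (138 mM 4x stock) | Times: 20 min room-temperature pre-incubation, 10 s baseline, 50 s post-iodide reads | Detection: YFP fluorescence quench kinetics | Read-out: Percent ratio versus buffer and iodide controls | Control set: Buffer, iodide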

Ratio percent, inactive:
S=C(NCC1CCCO1)N1CCN(c2ccc(Cl)c(Cl)c2)CC1 (configuration not stated) -16.5%
COc1ccc(Cl)cc1NC(=O)CCS(=O)(=O)c1cc2c(cc1C)NC(=O)CO2 -11%
CCc1cc2c(N3CCN(c4nnc(CC)s4)CC3)ncnc2s1 -5%
Cc1cccc(-n2c(SCC(N)=O)nc3c(c2=O)C2(CCCCC2)Cc2ccccc2-3)c1 -9.5%
Cc1ccc(-c2csc(-c3c[nH]c4ccccc34)n2)cc1 -9.5%
CCCCCc1ccc(-c2ccc(C(=O)O)cc2)nc1 -6%
Cn1c(=O)n(C)c2cc(S(=O)(=O)N3CCCc4ccccc43)ccc21 -7.5%
O=C(Nc1ccccc1)c1ccccc1NC(=O)C(F)(F)F -15%
Cc1ccc(NC(=O)C(C)c2cccc(C(=O)c3ccccc3)c2)cc1 (configuration not stated) -13.5%
CSc1cccc(NC(=S)N(C(C)C)C(C)c2ccccn2)c1 (configuration not stated) -3%
CC(C)(C)C(=O)/C(C#N)=C/c1ccc(O)cc1 -8%
C=C(C)Cn1c(C)cc(C)c(S(=O)(=O)c2ccccc2C)c1=O -6%
CCCOc1ccc(Cc2c(Cl)nc(SC)nc2NC)cc1 -27.5%
CC(NC(=O)c1ccco1)C(=O)Nc1nc(-c2ccccn2)cs1 (configuration not stated) -2.5%
Cc1ccc2c(c1)N(CC(=O)N1CCCc3ccccc31)C(=O)C(C)O2 (configuration not stated) -3%
Cn1c(CCN2CCCCCC2)nc2cc(NC(=O)Nc3ccccc3)ccc21 -1.5%
Cc1cc(C)cc(NS(=O)(=O)c2ccc(Oc3ncc(C(F)(F)F)cc3Cl)cc2)c1 -9.5%
CN(c1cccc(NC(=O)c2ccc(CN3CCc4ccccc4C3)cc2)c1)S(C)(=O)=O -8%
COc1ccc(S(=O)(=O)NCCCCOc2ccc(Cl)cc2)cc1 -32.5%
COc1ccc(NC(=O)C2=CC(c3ccc(OC)c(OC)c3)=NS(=O)(=O)N2C)cc1 -3.5%
Cc1ccccc1-n1nnnc1SCCCC(=O)c1ccc(F)cc1 -11%
COc1ccc(-c2nc(CCNC(=O)c3ccc(Br)o3)cs2)cc1 -12%
O=C(CN1CCN(C(=S)NC2CCCC2)CC1)Nc1ccc(Oc2ccccc2)cc1 -15.5%
CCOC(=O)C1CCN(c2ncnc3c2oc2ccc(Br)cc23)CC1 -36.5%
Cc1cc(C=O)c(C)n1-c1ccc(NC2CCCCC2)c([N+](=O)[O-])c1 -10.5%
O=C(O)c1ccc(NC(=O)C2CCCCC2)cc1 -7%
Cc1nc(CNS(=O)(=O)c2ccc(Oc3ccccc3)cc2)cs1 -6.5%
S=C(NCc1cccs1)Nc1ccc(Cl)cc1 -12.5%
N#CC1=C(SCc2ccccc2)NC(=O)C(C#N)C12CCCC2 (configuration not stated) -12.5%
C=CCSc1nsc(NC(=O)Nc2cccc(C(C)=O)c2)n1 -15.5%
O=C(Nc1nc(-c2ccc3c(c2)OCO3)cs1)c1ccncc1 -13.5%
CCC(=O)Nc1ccc2nc(C)n(Cc3ccccc3Cl)c(=O)c2c1 -2%
O=C(N/N=C/c1cc(Cl)cc([N+](=O)[O-])c1O)C(O)(c1ccccc1)c1ccccc1 -7%
O=S1(=O)CCN(Cc2ccccc2Cl)CC1 -3.5%
O=C(NC(=S)Nc1ccccc1C(=O)O)c1ccc(-c2ccc(Br)cc2)o1 -15%
O=C(COC(=O)CCc1c[nH]c(=O)[nH]1)Nc1ccccc1Cl -14%
c1ccc(-c2nnc(SCc3nc4ccccc4[nH]3)o2)cc1 -14%
O=C1c2ccccc2C(Nc2ccc3c(c2)OCCO3)N1Cc1ccco1 (configuration not stated) -13%
Cc1ccc(NC(=O)CN(C)CC(=O)Nc2cccc(F)c2)cc1[N+](=O)[O-] -20.5%
COC(=O)c1ccc(COC(=O)c2c(C)nn(Cc3ccccc3Cl)c2Cl)o1 -2%
CCn1nccc1C(=O)Nc1ccc(S(=O)(=O)NC23CC4CC(CC(C4)C2)C3)cc1 -8.5%
COc1ccc2[nH]cc(/C=C(/C#N)S(=O)(=O)c3ccccc3)c2c1 -11.5%
CC1=NN(c2cccc(Cl)c2)C(=O)C12CC(C)=C(C)CS2 (configuration not stated) -13.5%
O=C(CSCc1ccc(Cl)cc1)N1CCN(Cc2ccc3c(c2)OCO3)CC1 2.5%
COc1ccc(CCC(=O)c2ccc(OC)cc2)cc1 -4%
Fc1ccc2[nH]c3c(N4CCSCC4)ncnc3c2c1 -36.5%
O=C(CNCCC1=CCCCC1)Nc1ccccc1N1CCCCCC1 -9%
CN(C)c1cc[n+](Cc2ccccc2)cc1 -5%
Cc1ccc(-n2[nH]c(C)c(/C=N/N3C(=O)c4cccc5cccc(c45)C3=O)c2=O)cc1 -16%
Cc1nc(SCC(=O)N2CCc3ccccc3C2)c2c(C)c(C)sc2n1 -16%
O=C(NCCc1ccc2c(c1)OCCO2)c1cc2ccccc2o1 -21%
Cc1ccc(F)cc1NC(=O)Cc1nn(C)c(=O)c2ccccc12 -14%
Cc1ccc(N)cc1-n1c(C)ccc1C -8%
CCOC(=O)C(Sc1ncc(C#N)c(N)n1)C(C)C (configuration not stated) -18%
Fc1ccc(CSc2nnc(-c3cc4c(s3)-c3ccccc3CC4)o2)cc1 -3%
N#Cc1nc(COc2ccc(-c3ccccc3)cc2)oc1NCc1cccnc1 -19%
Cc1nc2c(C(=O)NCc3ccc4c(c3)OCO4)c[nH]n2c(=O)c1Cc1ccccc1F -1.5%
COc1cc(CC(=O)Nc2nc(-c3ccc(F)c(F)c3)cs2)cc(OC)c1OC -7%
CN(Cc1cccnc1)C(=O)c1cc(COc2ccc3ncccc3c2)on1 -24%
Cc1ccc(-c2noc(CSc3nnnn3-c3ccccc3)n2)cc1 -1.5%
S=C(NCc1ccc(Cl)cc1)NC12CC3CC(CC(C3)C1)C2 -20.5%
Cc1[nH]n(-c2cccc(Cl)c2)c(=O)c1-c1ccc(Cl)cc1 -15%
COC(=O)c1ccc(NC(=O)c2ccccc2NS(=O)(=O)c2ccccc2)cc1 -22.5%
Cc1noc(C)c1COC(=O)c1cc2ccccc2cc1O -10.5%
CCOC(=O)N1CC=C2C(C#N)=C(N)C(C#N)(C#N)[C@H](c3cccs3)[C@H]2C1 -6.5%
CCOC(=O)c1cccc(NC(=O)CCn2nnc3ccccc32)c1 -15%
COc1cccc(CNS(=O)(=O)c2ccc3c(c2)CC(C)N3C(=O)C2CCC2)c1 (configuration not stated) -19.5%
O=C(Nc1cccc(S(=O)(=O)Nc2ccc(Cl)cc2)c1)c1ccc2c(c1)OCCO2 -24.5%
Cc1nc2ccccc2cc1OCc1ccc(F)cc1 -17%
CCCC(=O)Nc1ccccc1N1CCN(C(=O)c2ccccc2)CC1 -12.5%
CC1CCN(C(=O)c2ccc(CSc3ccc(Cl)cc3)cc2)CC1 -22.5%
CC(=O)c1c(C)[nH]c(C(=O)COC(=O)c2cccc(S(=O)(=O)N(C)c3ccccc3)c2)c1C -31%
CN1c2ccc(C=O)c3c(C=O)ccc(c23)N(C)C1(C)C -24.5%
COc1ccc(C(=O)NC2CCCc3c2cnn3-c2cccc(C)c2C)c(OC)n1 (configuration not stated) -21.5%
COc1ccc(CNc2nnnn2C)cc1 -10.5%
CCOC(=O)C1=C(CN2CCc3ccccc32)NC(=O)NC1c1cccc([N+](=O)[O-])c1 (configuration not stated) -12%
CSc1nnc2c(n1)OC(c1ccsc1)N(C(C)=O)c1ccccc1-2 (configuration not stated) -3.5%
Cc1nc(C)c(-c2csc(NCCc3ccccc3)n2)s1 -9%
CSc1nsc(NC(=O)Nc2ccccc2)n1 -7.5%
N#Cc1nc(N)nc(N(c2ccccc2)c2ccccc2)n1 -2%
CCCc1cc(=S)n2c([nH]c3ccccc32)c1C#N -9.5%
C=CCn1c(SCC(=O)Nc2nc3ccccc3s2)nnc1-c1ccccc1O -17.5%
CCCCNC(=O)CSc1nc2n[nH]c(C)c2c(=N)n1-c1cccc(Cl)c1C -4.5%
COc1ccc(OCC(=O)NCCc2ccc(S(N)(=O)=O)cc2)cc1 -14%
O=c1cc(C(F)(F)F)[nH]c(=O)n1C1CCCCC1 0%
Cc1ccc(-n2ncc3c(N4CCN(c5ccc(F)cc5)CC4)ncnc32)c(C)c1 -13%
Cc1cccc(N=Nc2c(O)[nH]c3ccc(F)cc23)c1 2.5%
Cc1ccc(C)c(N2CCN(C(=O)CCCCn3c(=O)[nH]c4ccccc4c3=O)CC2)c1 -2%
CC(C)CNC(=S)NNC(=O)c1nn(C)cc1Cl -14%
CCOC(=O)N1CCN(C(=O)c2ccc3c(c2)N(Cc2ccc(C)cc2)CCS3)CC1 -13%
Cc1ccc(C)c(N2CCN(S(=O)(=O)c3ccc4c(c3)oc(=O)n4C)CC2)c1 -27.5%
COc1ccc(-n2c(C)cc(C(=O)CSc3nnc(-c4cccs4)o3)c2C)cc1 -7%
Cn1c(CN2CCOCC2)nc2cc(NC(=O)c3ccc(Cl)cc3)ccc21 -9%
Cc1ccc2c(c1)N(S(=O)(=O)c1cc(-c3cc(C)no3)ccc1C)CCO2 -4%
Cc1ccc(N2C(=O)S/C(=C/c3cn(C)c4ccccc34)C2=O)cc1 -10%
CCCCn1ccnc1C(=O)c1cccc(S(=O)(=O)N2c3ccccc3CC2C)c1 (configuration not stated) -3%
CCN(CC)S(=O)(=O)c1ccc(N(C)Cc2ccc(C(F)(F)F)cc2)nc1 -9%
O=C(COc1ccccc1)NCc1ccc2c(c1)OCO2 -4.5%
Cc1ccc(C(=O)O)cc1-c1ccc(/C=C2\SC(=O)N(CC(=O)Nc3ccc4c(c3)OCO4)C2=O)o1 -5.5%
COc1ccc(CN(C)C(=O)CC(c2ccccc2)c2ccccc2)cc1 -8.5%
CC(=O)c1cc(CN2CCC(C(=O)Nc3cccc(-c4cscn4)c3)CC2)cs1 -16.5%
O=C1NC(=O)C2C1C(c1ccc([N+](=O)[O-])cc1)=NN2Cc1ccccc1 (configuration not stated) -32%
